Sampled rows, rich in hits. Any-hit rate of the full collection: about 4%.
Granule exo inh = LAMP-1 surface exposure blockers, TALL-104 cells – cell-based, flow cytometry, MLPCN library, primary screen. TALL-104 LAMP-1 surface exposure; cells stimulated with thapsigargin and PMA. inhibition, % at 10 µM. actives 0.66% (n = 360,000);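 active means inhibition above about 55%, limit read from the data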
UPR XBP1 act = activators of adaptive XBP1 UPR arm, primary screen, cell-based, CHO-XBP1 luciferase reporter, luminescence, uHTS; IRE1-XBP1 UPR activation; percent of tunicamycin response, DMSO as zero; activation, % at 20 µM; actives 0.33% (n = 330,000); AID 463104, 2010;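 active means versus positive control, 20 µM dose yields 30% or more activation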
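Assay system: IRE1-XBP1 luciferase reporter CHO line. Input: 1000 cells/well. Buffer or medium: F12 with 10% serum. Doses: 20 µM, 1% DMSO. Times: overnight seeding at 37 °C, 6 h compound treatment at 37 °C. Technique: Steady-Glo luciferase glow luminescence, 10 min after reagent addition.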
ABHD5 PLIN5 PPI = ABHD5-PLIN5 interaction inhibitors, primary screen, cell lysate, split luciferase complementation, luminescence; Split G. princeps luciferase complementation, 4 h; inhibition, % at 4 µM; actives 0.78% (n = 360,000);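 active means inhibition above the mean inhibition across every tested compound plus 3 SD, cut at about 22% in these data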
Mdm2 MdmX PPI = inhibitors of human Mdm2-MdmX association, primary screen, cell-based, luminescence, split luciferase, SaOS-2, uHTS. Protein Mdm4 (Homo sapiens) + E3 ubiquitin-protein ligase Mdm2 (Homo sapiens), …. SaOS-2 split-luciferase Mdm2/MdmX complementation. inhibition, % at 8 µM. actives 3% (n = 330,000). AID 485346, 2010;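 active means inhibition of at least 50% at 8 µM in the primary screen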
UPR CHOP act = activators of apoptotic CHOP UPR arm, primary screen, cell-based, CHO-CHOP luciferase reporter, luminescence, uHTS. UPR activation; percent of tunicamycin response over DMSO baseline. activation, % at 10 µM. actives 0.34% (n = 330,000). AID 449763, 2010;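 active means at 10 µM dose, activation of 40% or more, normalized to positive control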
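assay system = CHO CHOP reporter cells | amount = 500 CHO-CHOP cells per well | buffer or medium = F12 with 10% FBS | incubation = 16-18 h cell attachment, then 6 h compound exposure, 37 °C | detection = luminescence read with Steady-Glo | read-out = percent activation relative to tunicamycin control | controls = tunicamycin high control, DMSO low control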
Granule exo CP1 = inhibitors of lytic granule exocytosis, confirmation, TALL-104 cells, flow cytometry, Cherry Pick01 | inhibition, % at 10 µM | LAMP-1 externalization; stimulated with PMA plus thapsigargin | actives 11% (n = 1,500) | shares compounds with Granule exo inh; in the data active means inhibition above about 60%
Numbers stand for hits; . = inactive; ? = inconclusive; / = no result shown.

SMILES	Granule exo inh	UPR XBP1 act	ABHD5 PLIN5 PPI	Mdm2 MdmX PPI	UPR CHOP act	Granule exo CP1
Cc1ccc(CNC(=O)C2CC(c3cccc(F)c3)=NO2)cc1 (configuration not stated)	72	.	.	.	.	.
CN(C)C(=O)c1ccc(NC(=O)COC(=O)C2(c3ccccc3)CCCC2)cc1	76	.	.	.	.	.
O=C(COc1ccccc1F)Nc1ccc2[nH]c(=O)[nH]c2c1	.	.	.	.	.	/
CC(C)OCC(O)CSc1ccccn1 (configuration not stated)	.	.	.	.	.	/
CCOc1cccc(CN2CCCC(N3CCN(c4cccc(Cl)c4)CC3)C2)c1O (configuration not stated)	66	.	.	.	.	.
Cn1c(=O)c(N)c2c3c(c(Br)ccc31)C(=O)c1ccccc1-2	85.9	.	.	.	.	68.4
CCOC(=O)C1Nc2c(cc(C(F)(F)F)cc2[N+](=O)[O-])C2c3ccccc3CC12 (configuration not stated)	76	.	.	.	.	.
Cc1ccccc1NC(=O)c1[nH]cnc1C(=O)NN	.	.	.	.	.	/
COc1ccc(NC(=O)c2cc([N+](=O)[O-])ccc2N2CCCCC2)cc1	68	.	.	.	.	.
COc1ccccc1-c1cc(-c2ccc(O)cc2)nc(N)c1C#N	.	.	.	.	.	/
CCOc1ccc(NC(=O)CC2C(=O)N(c3ccc(OC)cc3)C(=O)N2CCc2ccc(OC)c(OC)c2)cc1 (configuration not stated)	.	.	.	.	.	/
O=C1c2cccc3c([N+](=O)[O-])ccc(c23)C(=O)N1Cc1cccnc1	.	/	.	/	/	/
Cc1cccc(CN2CCc3c([nH]c4ccccc34)C2CC(C)C)n1 (configuration not stated)	63	.	.	.	.	.
O=C(NCC1CCCCC1)c1cccc(-c2ccc(O)cc2)c1	59	.	.	.	.	.
CCCN1C(=O)/C(=C/c2ccc(C)s2)SC1=Nc1ccc(OC)cc1	.	.	.	.	.	/
CN(c1ccc(OCc2ccc([N+](=O)[O-])cc2)cc1)S(=O)(=O)c1ccccc1	61	.	.	.	.	.
CCOc1ccccc1NC(=O)c1cnc(NS(=O)(=O)c2ccccc2)nc1	.	.	.	.	.	/
Cc1ccc(S(=O)(=O)c2ncccc2N)cc1	.	.	.	.	.	/
c1ccc(COc2ccc(-c3cc4nc(NCCCn5ccnc5)ccn4n3)cc2)cc1	72	/	.	/	/	99
COc1cc(C(=O)N(C)C2CCCCC2)ccc1OC1CCN(C(C)=O)CC1	.	.	.	.	.	/
COc1ccc(OC)c(COC(=O)c2cc([N+](=O)[O-])ccc2N2CCOCC2)c1	?	.	.	.	.	/
N=c1n(CCN2CCCCC2)c2ccccc2n1CC(=O)c1ccc(Cl)c(Cl)c1	83	.	22	.	.	.
COc1ccc(CC(=O)Nc2nc(-c3ccccc3)c(C(C)=O)s2)cc1OC	78	.	.	.	.	.
COc1cccc(-c2cnc3c(NC(C)=O)cc(-c4ccccc4OC)cn23)c1	76	/	.	/	/	94
COc1ccc2nc(SCC(=O)N3CCCCC3)c(C#N)cc2c1	.	.	.	.	.	/
SMILES	Granule exo inh	UPR XBP1 act	ABHD5 PLIN5 PPI	Mdm2 MdmX PPI	UPR CHOP act	Granule exo CP1
COc1ccc2nc(N(CCN(C)C)C(=O)c3ccc4ncsc4c3)sc2c1	75.1	/	.	/	/	.
CCNc1c2c3c(cccc3n(C)c1=O)C(=O)c1ccccc1-2	/	.	/	.	.	/
OC(COC(c1ccccc1)c1ccccc1)CN1CCN(c2cccc(Cl)c2)CC1 (configuration not stated)	68.0	.	.	.	.	.
O=C(NCc1ccc2c(c1)OCO2)C12CN(Cc3ccccc3)CC1C(c1cccc([N+](=O)[O-])c1)=NO2 (configuration not stated)	100	.	.	.	.	.
C=CCNC(=O)/C(=C\c1ccc2c(c1)OCO2)NC(=O)c1ccc(Br)cc1	.	.	.	.	.	/
Cc1ccc(Nc2nc(C(=O)N3CCC(C(=O)NCc4ccccc4)CC3)cs2)cc1	65	.	.	.	.	.
CCOc1cccc(CN2CCCC(C(=O)c3cc(Cl)ccc3OC)C2)c1O (configuration not stated)	80	.	.	.	.	.
COc1ccccc1/C=C/c1onc(C)c1S(=O)(=O)N1CCC(C(=O)NC2CCCCCC2)CC1	70	.	.	.	.	.
O=C(COc1ccc(/C=N/NC(=O)c2ccccc2O)cc1)Nc1ccc([N+](=O)[O-])cc1	.	.	.	.	.	/
C=CCNc1nc(NCc2ccc(NC(C)=O)cc2)c2sc(-c3ccccc3)cc2n1	.	/	.	/	/	/
CCCc1ccc(/C=C2\C(=O)c3ccccc3C(O)=C2C(=O)OCC)cc1	/	.	/	.	.	/
Cc1ccc(S(=O)(=O)N2CCOCC2)cc1NC(=O)CN1CCC(Cc2ccccc2)CC1	71	.	.	.	.	.
CCC(C)[C@H](NC(=O)N1CC(=O)Nc2ccccc21)C(=O)N1CCC[C@@H]1C(=O)O (some centres not stated)	.	.	.	.	.	/
O=C(NCCCN1CCOCC1)c1ccc(/C=C2\Oc3ccccc3N(Cc3ccccc3F)C2=O)cc1	63	.	.	.	.	.
Cc1cc(Nc2ccc(Cl)cc2)nc(-c2ccccc2O)n1	.	.	.	.	.	/
C=CCN1C(=O)C(Cc2ccc(SC(F)F)cc2)SC1=Nc1ccc(C(=O)O)cc1 (configuration not stated)	.	.	.	.	.	/
CC(=O)OCCCN(C)CC/C=C1/c2ccccc2CSc2ccccc21	62	.	.	.	.	.
CCCCCCCCNCCS(=O)(=O)NCc1ccccc1	63	/	.	/	/	.
COc1ccc(/C=C/C(=O)c2ccccc2O)cc1	.	.	.	.	.	/
O=C(CNC(=O)c1ccc(=O)[nH]c1)Nc1ccc(F)c(F)c1	.	.	.	.	.	/
Cc1ccccc1C[n+]1cccc2ccccc21	.	.	.	.	.	/
